Consider three molecules from ChEMBL document CHEMBL1123109, “Alkyl esters of 3-adenin-9-yl-2-hydroxypropanoic acid: a new class of broad-spectrum antiviral agents” (1985).

Molecules are shown by their SMILES. ≈ marks a conversion by molar mass, not a printed value.

Common to all, as to assay type: functional
Experiment [1] relates to Mammalian orthoreovirus 1. Nature of the experiment: Inhibition of Reo virus-1 induced cytopathicity in vero cells. For orientation: Cytopathic effects are the visible damage that an infection or toxin causes in cultured cells.
For a further experiment, the system named is Measles morbillivirus. Nature of the experiment: Inhibition of Measles virus induced cytopathicity in vero cells.
For experiment [2], the system named is Vesicular stomatitis virus. Nature of the experiment: Inhibition of Vesicular stomatitis virus induced cytopathicity in RK13 cells. Summed up:
(§1)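 Vesicular stomatitis virus was inoculated at 100 CCID50 (100× the dose infecting 50% of cells) in each cell type: human embryonic skin-muscle fibroblasts, LR-strain trisomy-21 fibroblasts, HEp-2, CV-1, BS-C-1, Balb/3T3, RK13, human kidney, HeLa and Vero. CPE was read at 1–2 days in every cell type, once complete in untreated infected controls. The MIC is the concentration giving a 50% reduction in cytopathogenicity.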

The test system of experiment [3] is Vesicular stomatitis virus. Nature of the experiment: Inhibition of Vesicular stomatitis virus induced cytopathicity in BALB/3T3 cells. To be noted: in Mus musculus. Summed up: as §1
Experiment [4] deals with Vesicular stomatitis virus. Nature of the experiment: Inhibition of Vesicular stomatitis virus induced cytopathicity in BS-C-1 cells. In outline:
as §1

Experiment [5] relates to Vesicular stomatitis virus. Nature of the experiment: Inhibition of Vesicular stomatitis virus induced cytopathicity in CV-1 cells. Summed up:
as §1

Experiment [6] has as its system Vesicular stomatitis virus. Nature of the experiment: Inhibition of Vesicular stomatitis virus induced cytopathicity in PRK cells.
The next experiment concerns Poliovirus 1. Briefly: Inhibition of polio virus 1 induced cytopathicity in HeLa cells. To be noted: Enterovirus C.
The next experiment relates to Human respirovirus 3. Briefly: Inhibition of parainfluenza virus-3 induced cytopathicity in vero cells.
Experiment [7] deals with HK. Briefly: Minimum inhibitory concentration which is required to reduce virus-induced cytopathogenicity by 50% against Vesicular stomatitis virus in human kidney. In outline:
as §1

The subject of the next experiment is Sindbis virus. Nature of the experiment: Inhibition of Sindbis virus induced cytopathicity in vero cells.
The subject of a further experiment is Human alphaherpesvirus 1. Briefly: Inhibition of HSV-1 induced cytopathicity in PRK cells.
The next experiment concerns Coxsackievirus B4. Nature of the experiment: Inhibition of Coxsackie B4 virus induced cytopathicity in HeLa cells. The following applies: Enterovirus B.
In a further experiment the test system is Vero. Nature of the experiment: Cytotoxic concentration against Vero cells. To be noted: Chlorocebus sabaeus. Summed up: (§2)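 Uninfected cells were incubated with compound for the same duration as the matching antiviral assay. The minimum cytotoxic concentration is the lowest one causing a microscopically detectable change in normal cell morphology.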

Experiment [8] has as its system Vesicular stomatitis virus. Nature of the experiment: Inhibition of Vesicular stomatitis virus induced cytopathicity in E6SM cells. In outline: as §1
In a further experiment the test system is HeLa. Nature of the experiment: Cytotoxic concentration against HeLa cells. The following applies: Homo sapiens. In outline: as §2
Experiment [9] deals with Vesicular stomatitis virus. Nature of the experiment: Inhibition of Vesicular stomatitis virus induced cytopathicity in HeLa cells. In outline: as §1
The subject of the next experiment is Vaccinia virus. Nature of the experiment: Inhibition of Vaccinia virus induced cytopathicity in PRK cells. The following applies: Orthopoxvirus vaccinia.
Experiment [10] has as its system Vesicular stomatitis virus. Briefly: Inhibition of Vesicular stomatitis virus induced cytopathicity in T-21 cells. Summed up:
as §1

The subject of the next experiment is PRK. Nature of the experiment: Cytotoxic concentration against PRK cells. The following applies: Oryctolagus cuniculus. In outline:
as §2

Experiment [11] deals with Vesicular stomatitis virus. Nature of the experiment: Inhibition of Vesicular stomatitis virus induced cytopathicity in HEp-2 cells. In outline: as §1
Experiment [12] deals with Vesicular stomatitis virus. Briefly: Inhibition of Vesicular stomatitis virus induced cytopathicity in Vero cells. Summed up:
as §1

The species named for experiment [13] is Oryctolagus cuniculus. Nature of the experiment: Inhibitory effects on DNA, RNA, and Protein synthesis in rabbit kidney cells was evaluated for incorporation of [methyl-3H]dThd]. The following applies: read-out: ID50 (the source's name).
The test system of experiment [14] is HK. Nature of the experiment: Minimum inhibitory concentration which is required to reduce virus-induced cytopathogenicity by 50% against Vesicular stomatitis virus in human kidney,. In outline:
as §1

The species entered for experiment [15] is Oryctolagus cuniculus. Nature of the experiment: Inhibitory effects on DNA, RNA, and Protein synthesis in rabbit kidney cells was evaluated for incorporation of [5-3H]-Urd. The following applies: read-out: ID50 (the source's name).
The species entered for experiment [16] is Oryctolagus cuniculus. Nature of the experiment: Inhibitory effects on DNA, RNA, and Protein synthesis in rabbit kidney cells was evaluated for incorporation of [4,5-3H]leucine. To be noted: read-out: ID50 (the source's name).

On to `CCCCCCCCOC(=O)C(O)Cn1cnc2c(N)ncnc21` (configuration not stated), for which the MIC in experiment [1] is 7 µg/mL (≈ 20.9 µM); against Measles morbillivirus it was 70 µg/mL (≈ 209 µM); in experiment [2], 30 µg/mL (≈ 89.4 µM); in [3] it was 100 µg/mL (≈ 298 µM); in experiment [4], more than 100 µg/mL; in experiment [5] it was more than 100 µg/mL. Moreover, the MIC in experiment [6] is 7 µg/mL (≈ 20.9 µM); with Poliovirus 1 it was more than 100 µg/mL; against Human respirovirus 3 it was 15 µg/mL (≈ 44.7 µM); against HK [7], 15 µg/mL (≈ 44.7 µM); with Sindbis virus, 30 µg/mL (≈ 89.4 µM); in the experiment on Human alphaherpesvirus 1, more than 100 µg/mL. For the same molecule, the MIC with Coxsackievirus B4 was more than 100 µg/mL; in [8], 7 µg/mL (≈ 20.9 µM); in experiment [9] it was 1 µg/mL (≈ 2.98 µM); against Vaccinia virus it was 7 µg/mL (≈ 20.9 µM); in experiment [10], 0.5 µg/mL (≈ 1.49 µM); in experiment [11] it was 2 µg/mL (≈ 5.96 µM). The MIC in [12] is 100 µg/mL (≈ 298 µM). Moreover, the figures for the MCC with Vero, with HeLa and in the experiment with PRK were 200 µg/mL, 100 µg/mL and 100 µg/mL, respectively.
Consider `CCCOC(=O)C(O)Cn1cnc2c(N)ncnc21` (configuration not stated), for which the MIC in experiment [1] is 200 µg/mL (≈ 754 µM); with Measles morbillivirus it was 100 µg/mL (≈ 377 µM); in experiment [2], 2 µg/mL (≈ 7.54 µM); in experiment [3] it was more than 400 µg/mL; in [4], 300 µg/mL (≈ 1130 µM); in experiment [5], more than 400 µg/mL. Also, the MIC is 1 µg/mL (≈ 3.77 µM) in experiment [6]; more than 400 µg/mL in the experiment with Poliovirus 1; 200 µg/mL (≈ 754 µM) against HK [14]; 100 µg/mL (≈ 377 µM) against Human respirovirus 3; more than 200 µg/mL in the experiment on Sindbis virus; more than 100 µg/mL with Human alphaherpesvirus 1. Further, the MIC is more than 400 µg/mL in the experiment on Coxsackievirus B4; 10 µg/mL (≈ 37.7 µM) in experiment [8]; 50 µg/mL (≈ 188 µM) in [9]; 3 µg/mL (≈ 11.3 µM) in the experiment with Vaccinia virus; 7 µg/mL (≈ 26.4 µM) in [10]; 3 µg/mL (≈ 11.3 µM) in experiment [11]. Besides, in experiment [12], the MIC worked out at 150 µg/mL (≈ 565 µM). Besides, the values for the IC50 in the experiment filed under Oryctolagus cuniculus [13], in the experiment listed under Oryctolagus cuniculus [15] and in the experiment listed under Oryctolagus cuniculus [16] were more than 276 µg/mL, 168 µg/mL (≈ 633 µM) and more than 400 µg/mL, respectively. Further, the MCC is more than 400 µg/mL in the experiment on Vero, more than 400 µg/mL in the experiment on HeLa and 100 µg/mL in the experiment with PRK.
With `CC(C)COC(=O)C(O)Cn1cnc2c(N)ncnc21` (configuration not stated), the MIC in [1] was found to be 150 µg/mL (≈ 537 µM); against Measles morbillivirus it was 40 µg/mL (≈ 143 µM); in experiment [2], 30 µg/mL (≈ 107 µM); in [3], 300 µg/mL (≈ 1070 µM); in experiment [4] it was 100 µg/mL (≈ 358 µM); in experiment [5] it was 200 µg/mL (≈ 716 µM). Further, the MIC in [6] was 1 µg/mL (≈ 3.58 µM); against Poliovirus 1, more than 400 µg/mL; against HK [14] it was 20 µg/mL (≈ 71.6 µM); against Human respirovirus 3, 20 µg/mL (≈ 71.6 µM); with Sindbis virus, more than 400 µg/mL; with Human alphaherpesvirus 1, more than 400 µg/mL. The MIC was more than 400 µg/mL in the experiment on Coxsackievirus B4; 5 µg/mL (≈ 17.9 µM) in [8]; 10 µg/mL (≈ 35.8 µM) in experiment [9]; 3 µg/mL (≈ 10.7 µM) against Vaccinia virus; 1 µg/mL (≈ 3.58 µM) in [10]; 1 µg/mL (≈ 3.58 µM) in experiment [11]. In [12], this molecule showed an MIC of 30 µg/mL (≈ 107 µM). Also, the IC50 is 242 µg/mL (≈ 866 µM) in the experiment listed under Oryctolagus cuniculus [13], 34 µg/mL (≈ 122 µM) in the experiment filed under Oryctolagus cuniculus [15] and more than 277 µg/mL in the experiment listed under Oryctolagus cuniculus [16]. Also, the MCC in the experiment on Vero, in the experiment on HeLa and in the experiment on PRK was more than 400 µg/mL in each case.
